Laboratory results from ChEMBL document CHEMBL3813633, “2-Aryl-8-aza-3-deazaadenosine analogues of 5'-O-[N-(salicyl)sulfamoyl]adenosine: Nucleoside antibiotics that block siderophore biosynthesis in Mycobacterium tuberculosis” (Bioorg Med Chem, 2016).
In brackets after ≈: the same amount, converted by molar mass. Activity calls are given as the source filed them. The calls are words filed in the database; no cut-off is given here.

Key:
[1] = test system: Mycobacterium tuberculosis; test: Antibacterial activity against Mycobacterium tuberculosis H37Rv under iron-deficient condition after 10 to 14 days by broth microdilution method; type: functional
Method in brief: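 M. tuberculosis H37Rv broth microdilution in iron-deficient GAST (GAS medium without ferric ammonium citrate, pH 6.6). Compounds were added from DMSO stocks, with isoniazid as positive control and DMSO as negative control. Initial density was 10^4–10^5 cells/assay at 37 °C. Growth was read as OD620 at 10–14 days, when controls reached OD620 0.2–0.3. MIC was determined in triplicate.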

[2] = test system: Mycobacterium tuberculosis; test: Antibacterial activity against Mycobacterium tuberculosis H37Rv at 50 uM under iron-replete condition after 10 to 14 days by broth microdilution method; type: functional, organism-based

## Nc1nc(-c2ccc3ccccc3c2)cc2c1nnn2[C@@H]1O[C@H](COS(=O)(=O)NC(=O)c2ccccc2O)[C@@H](O)[C@H]1O
[1]
  MIC: 12.5 µM (≈ 7.41 µg/mL)
[2]
  Activity: inactive

## COc1ccc2cc(-c3cc4c(nnn4[C@@H]4O[C@H](COS(=O)(=O)NC(=O)c5ccccc5O)[C@@H](O)[C@H]4O)c(N)n3)ccc2c1
[1]
  MIC: 19 µM (≈ 11.8 µg/mL)
[2]
  Activity: inactive

## Nc1nc(-c2ccc(C(F)(F)F)cc2)cc2c1nnn2[C@@H]1O[C@H](COS(=O)(=O)NC(=O)c2ccccc2O)[C@@H](O)[C@H]1O
[1]
  MIC: > 50 µM
[2]
  Activity: inactive

## Nc1nc(-c2ccc(F)cc2)cc2c1nnn2[C@@H]1O[C@H](COS(=O)(=O)NC(=O)c2ccccc2O)[C@@H](O)[C@H]1O
[1]
  MIC: 19 µM (≈ 10.6 µg/mL)
[2]
  Activity: inactive

## Cc1ccc(-c2cc3c(nnn3[C@@H]3O[C@H](COS(=O)(=O)NC(=O)c4ccccc4O)[C@@H](O)[C@H]3O)c(N)n2)cc1
[1]
  MIC: 25 µM (≈ 13.9 µg/mL)
[2]
  Activity: inactive

## Nc1nc(-c2ccccc2)cc2c1nnn2[C@@H]1O[C@H](COS(=O)(=O)NC(=O)c2ccccc2O)[C@@H](O)[C@H]1O
[1]
  MIC: 25 µM (≈ 13.6 µg/mL)
[2]
  Activity: inactive
